As usually defined, the Ki is a measure of affinity in units of concentration, obtained from inhibition or displacement. Low readings indicate higher affinity, high ones lower affinity. One may read the Kb as the equilibrium dissociation constant of an antagonist, usually derived from a functional assay. Read a low Kb as higher antagonist affinity.

Drawing on ChEMBL document CHEMBL1132476, “Design and synthesis of novel alpha(1)(a) adrenoceptor-selective antagonists. 1. Structure-activity relationship in dihydropyrimidinones” (J Med Chem, 1999), this text covers Ki and Kb for 18 compounds.

In assay [1] the target is T1, Alpha-1D adrenergic receptor (Homo sapiens, UniProt P25100).
T1 sequence (P25100 whole entry): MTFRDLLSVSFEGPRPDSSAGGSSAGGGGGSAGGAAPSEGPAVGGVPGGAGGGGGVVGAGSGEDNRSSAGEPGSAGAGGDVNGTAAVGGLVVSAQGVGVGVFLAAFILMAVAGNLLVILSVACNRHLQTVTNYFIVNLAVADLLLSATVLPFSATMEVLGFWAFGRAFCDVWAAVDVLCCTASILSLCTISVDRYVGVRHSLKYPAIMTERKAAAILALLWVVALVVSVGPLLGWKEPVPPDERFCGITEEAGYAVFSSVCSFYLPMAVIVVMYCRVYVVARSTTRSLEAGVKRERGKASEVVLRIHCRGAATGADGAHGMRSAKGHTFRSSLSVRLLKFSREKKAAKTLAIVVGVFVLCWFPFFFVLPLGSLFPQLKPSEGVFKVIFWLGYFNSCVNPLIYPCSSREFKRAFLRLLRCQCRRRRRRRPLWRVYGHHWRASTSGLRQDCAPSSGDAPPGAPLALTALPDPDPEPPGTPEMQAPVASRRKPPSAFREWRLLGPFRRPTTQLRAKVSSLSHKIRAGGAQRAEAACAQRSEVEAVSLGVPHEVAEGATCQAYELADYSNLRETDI
Description: In vitro binding affinity against Alpha-1D adrenergic receptor of cloned human receptor.

Assay [2] has as its target T2, Alpha-1B adrenergic receptor (Homo sapiens, UniProt P35368).
T2 sequence (P35368 whole entry): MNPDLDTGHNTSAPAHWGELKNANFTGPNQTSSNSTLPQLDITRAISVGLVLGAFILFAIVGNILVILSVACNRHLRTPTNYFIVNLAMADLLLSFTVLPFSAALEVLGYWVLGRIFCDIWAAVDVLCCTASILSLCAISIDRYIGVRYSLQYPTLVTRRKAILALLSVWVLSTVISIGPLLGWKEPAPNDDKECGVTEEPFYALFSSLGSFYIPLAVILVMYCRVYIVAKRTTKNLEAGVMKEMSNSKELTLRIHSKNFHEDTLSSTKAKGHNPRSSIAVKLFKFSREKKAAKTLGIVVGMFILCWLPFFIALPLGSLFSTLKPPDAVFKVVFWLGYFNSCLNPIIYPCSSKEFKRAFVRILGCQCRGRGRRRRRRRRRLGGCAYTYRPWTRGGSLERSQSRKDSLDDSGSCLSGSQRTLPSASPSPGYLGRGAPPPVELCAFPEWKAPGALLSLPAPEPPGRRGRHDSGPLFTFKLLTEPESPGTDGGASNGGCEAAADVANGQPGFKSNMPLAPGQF
Description: In vitro binding affinity against Alpha-1B adrenergic receptor of cloned human receptor.

Assay [3] deals with T3, Alpha-1A adrenergic receptor (Homo sapiens, UniProt P35348).
T3 sequence (P35348 whole entry): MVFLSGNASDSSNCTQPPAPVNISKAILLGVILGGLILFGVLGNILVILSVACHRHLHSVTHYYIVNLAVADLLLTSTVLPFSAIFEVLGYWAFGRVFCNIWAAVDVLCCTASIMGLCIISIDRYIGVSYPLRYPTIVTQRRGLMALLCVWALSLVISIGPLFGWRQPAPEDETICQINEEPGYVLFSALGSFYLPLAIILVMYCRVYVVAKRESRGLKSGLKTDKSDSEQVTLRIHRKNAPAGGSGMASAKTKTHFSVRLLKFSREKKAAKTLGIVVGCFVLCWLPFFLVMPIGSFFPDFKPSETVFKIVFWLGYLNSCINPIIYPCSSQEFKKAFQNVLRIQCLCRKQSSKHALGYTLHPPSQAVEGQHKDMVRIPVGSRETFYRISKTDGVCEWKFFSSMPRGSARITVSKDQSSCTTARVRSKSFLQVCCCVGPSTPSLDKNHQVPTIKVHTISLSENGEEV
Description: In vitro binding affinity against Alpha-1A adrenergic receptor of cloned human receptor.

Assay [4] deals with T4, Alpha-1A adrenergic receptor (Rattus norvegicus, UniProt P43140).
T4 sequence (P43140 whole entry): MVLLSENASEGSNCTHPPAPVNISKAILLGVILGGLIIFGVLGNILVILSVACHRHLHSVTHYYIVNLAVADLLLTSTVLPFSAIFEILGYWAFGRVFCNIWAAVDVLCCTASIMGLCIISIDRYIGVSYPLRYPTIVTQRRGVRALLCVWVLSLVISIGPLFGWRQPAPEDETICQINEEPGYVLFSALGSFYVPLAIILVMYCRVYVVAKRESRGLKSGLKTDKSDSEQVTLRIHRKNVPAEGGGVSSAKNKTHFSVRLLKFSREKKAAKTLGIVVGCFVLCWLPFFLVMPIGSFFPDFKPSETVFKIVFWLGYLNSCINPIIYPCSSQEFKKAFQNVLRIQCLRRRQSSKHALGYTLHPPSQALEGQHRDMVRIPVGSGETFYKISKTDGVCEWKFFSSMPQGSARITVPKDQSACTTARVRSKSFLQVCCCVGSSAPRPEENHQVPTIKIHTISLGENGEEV
Briefly: In vitro binding affinity against Alpha-1A adrenergic receptor in isolated prostate tissue of rat. The format is tissue-based, Prostate gland.

The species named for the next assay is Canis familiaris. Description: Antagonism against phenylephrine induced contractions in isolated prostate tissue of dog. Type of assay: functional, Canis lupus familiaris, Prostate gland. In outline:
(§1)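 Isolated prostate strips (rat or dog) contracted with phenylephrine as agonist. Antagonist potency is expressed as Kb, derived from the shift in the agonist response by a previously published method.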

The species entered for a further assay is Rattus norvegicus. Briefly: Antagonism against phenylephrine induced contractions in isolated prostate tissue of rat. The format is functional, Prostate gland. In outline: as §1
The species entered for another assay is Homo sapiens. Briefly: Antagonism against phenylephrine induced contractions in isolated prostate tissue of human. The format is functional. The settings on record: Prostate gland.

Several values for one entry are separate records, joined by “and”; a condition that tells them apart may be missing. Identical values can stand only once.

For `CCC1=C(C(=O)OC)C(c2ccc([N+](=O)[O-])cc2)N(C(=O)NCCCN2CCC(C(=O)OC)(c3ccccc3)CC2)C(=O)N1` (centres undefined), the inhibition constant (Ki) in assay [1] stood at 87 nM; in assay [2], 37 nM; in assay [3] it was 0.8 nM.
In the case of `CCC1=C(C(N)=O)C(c2ccc([N+](=O)[O-])cc2)N(C(=O)NCCCN2CCC(C(=O)OC)(c3ccccc3)CC2)C(=O)N1` (centres undefined), in assay [4], the Ki turned out to be 0.58 nM. The figures for the Kb in the assay filed under Canis familiaris, in the assay filed under Rattus norvegicus and in the assay listed under Homo sapiens were 0.85 nM, 2 nM and 0.04 nM, respectively.
Take `CCOC(=O)C1=C(C)NC(=O)N(C(=O)NCCCN2CCC(C(=O)OC)(c3ccccc3)CC2)C1c1ccc([N+](=O)[O-])cc1` (centres undefined): the Ki worked out at 91 nM in assay [1], 15 nM in assay [2] and 0.3 nM in assay [3].
Take `CCC1=C(C(N)=O)C(c2ccc(F)cc2F)N(C(=O)NCCCN2CCC(C(=O)OC)(c3ccccc3)CC2)C(=O)N1` (centres undefined): the results for the Ki in assay [1] and in assay [2] were 440 nM and 340 nM, respectively.
As to `COC(=O)C1(c2ccccc2)CCN(CCCNC(=O)N2C(=O)NC(C)=C(C(=O)O)C2c2ccc([N+](=O)[O-])cc2)CC1` (centres undefined), the values for the Ki in assay [1], in assay [2] and in assay [3] were 2600 nM, 1600 nM and 10 nM, respectively.
For `COC(=O)C1=C(C)NC(=O)N(C(=O)NCCCN2CCC(C(=O)OC)(c3ccccc3)CC2)C1c1cccc(C)c1` (centres undefined) the same measures were 320 nM, 110 nM and 1.8 nM.
The matching figures for `CCC1=C(C(=O)NC)C(c2ccc([N+](=O)[O-])cc2)N(C(=O)NCCCN2CCC(C(=O)OC)(c3ccccc3)CC2)C(=O)N1` (centres undefined): 398 nM, 139 nM and 1.2 nM.
Turning to `COC(=O)C1=C(C)NC(=O)N(C(=O)NCCCN2CCC(C(=O)OC)(c3ccccc3)CC2)C1c1ccc2nonc2c1` (centres undefined), the Ki was found to be 93 nM in assay [1], 27 nM in assay [2] and 0.1 nM in assay [3].
For `COC(=O)C1=C(C)NC(=O)N(C(=O)NCCCN2CCC(c3ccccc3)(c3ccccc3)CC2)C1c1ccc([N+](=O)[O-])cc1` (centres undefined) the same measures were 120 nM, 27 nM and 5 nM.
`COC(=O)C1=C(C)NC(=O)N(C(=O)NCCCN2CCC(C(=O)OC)(c3ccccc3)CC2)C1c1ccc(C)cc1` (centres undefined): the Ki came to 220 nM in assay [1], 77 nM in assay [2] and 8 nM in assay [3].
Turning to `COC(=O)C1=C(C)NC(=O)N(C(=O)NCCCN2CCC(C(=O)OC)(c3ccccc3)CC2)C1c1ccc([N+](=O)[O-])cc1` (centres undefined), the Ki is 180 nM and 100 nM and 80 nM in assay [1]; 81 nM and 28 nM and 19 nM in assay [2]; 0.4 nM and 0.5 nM and 2.1 nM in assay [3].
Regarding `COC(=O)C1=C(C)NC(=O)N(C(=O)NCCCN2CCC(C(=O)OC)(c3ccccc3)CC2)C1c1cccc(Cl)c1` (centres undefined), the Ki in assay [1] amounted to 180 nM; in assay [2] it was 50 nM; in assay [3], 1.1 nM.
The matching figures for `COC(=O)C1=C(C)NC(=O)N(C(=O)NCCCN2CCC(C(=O)OC)(c3ccccc3)CC2)C1c1ccc(F)cc1` (centres undefined): 180 nM, 78 nM and 1.2 nM.
For `COC(=O)C1=C(C)NC(=O)N(C(=O)NCCCN2CCC(C(=O)OC)(c3ccccc3)CC2)C1c1ccc(F)cc1F` (centres undefined), the results for the inhibitory constant (Ki) in assay [1], in assay [2] and in assay [3] were 180 nM, 88 nM and 0.2 nM, respectively.
The matching figures for `COC(=O)C1=C(C)NC(=O)N(C(=O)NCCCN2CCC(C(=O)OC)(c3ccccc3)CC2)C1c1ccc(Cl)cc1` (centres undefined): 170 nM, 48 nM and 4.5 nM.
Consider `COC(=O)C1=C(C)NC(=O)N(C(=O)NCCCN2CCC(C(=O)OC)(c3ccccc3)CC2)C1c1cccc(F)c1` (centres undefined), for which the Ki in assay [1] was determined as 150 nM; in assay [2] it was 67 nM; in assay [3] it was 1.5 nM.
For `COC(=O)C1(c2ccccc2)CCN(CCCNC(=O)N2C(=O)NC(C)=C(C(N)=O)C2c2ccc([N+](=O)[O-])cc2)CC1` (centres undefined), the results for the Ki in assay [1], in assay [2] and in assay [3] were 140 nM, 100 nM and 0.7 nM, respectively.
The matching figures for `CNC(=O)C1=C(C)NC(=O)N(C(=O)NCCCN2CCC(C(=O)OC)(c3ccccc3)CC2)C1c1ccc([N+](=O)[O-])cc1` (centres undefined): 270 nM, 100 nM and 2.1 nM.
